According to ChEMBL document CHEMBL1157875, “Thiosemicarbazones, semicarbazones, dithiocarbazates and hydrazide/hydrazones: anti-Mycobacterium tuberculosis activity and cytotoxicity” (Eur J Med Chem, 2010):
Values after ≈ are worked out from the molar mass of the structure shown.

Key:
[1] = test system: Mycobacterium tuberculosis; experiment: Antimycobacterial activity against Mycobacterium tuberculosis H37Rv after 7 days by resazurine microtiter assay; format: functional; conditions: 168 h
Summary of the method: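 M. tuberculosis broth microdilution (REMA). Compounds dissolved as DMSO stocks and diluted in Middlebrook 7H9 broth with OADC enrichment. Culture and compounds combined in 96-well plates, in triplicate, incubated 7 days at 37 °C. Resazurin then added; fluorescence read at 530 nm excitation, 590 nm emission. Isoniazid run on every plate as standard.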

J774 = experiment: Cytotoxicity against mouse J774 cells after 24 hrs by resazurin assay; format: cell-based; conditions: J774, 24 h
Summary of the method: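 J774 macrophages grown to confluence at 37 °C in 5% CO2, then seeded at 1 × 10^5 cells/mL and allowed 24 h to adhere. Resazurin added for 6 h; fluorescence read at 530 nm excitation, 590 nm emission.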

[2] = Selectivity index, ratio of IC50 for mouse J774 cells to MIC for Mycobacterium tuberculosis H37Rv; format: functional

In the case of S=C(N/N=C(/C(=N/NC(=S)Nc1ccccc1)c1ccccc1)c1ccccc1)Nc1ccccc1, the MIC [1] is reported as 49.1 µM (≈ 25 µg/mL), the IC50 (J774) is reported as 2460 µM and the “Selectivity Index” value [2] is reported as 50.
With O=C(N/N=C(/C(=N/NC(=O)c1ccncc1)c1ccccc1)c1ccccc1)c1ccncc1 the MIC [1] was 27.9 µM (≈ 12.5 µg/mL), the IC50 (J774) was 349 µM and the “Selectivity Index” value [2] was 12.5.
For O=C(N/N=C/c1ccccn1)c1ccccc1O, the MIC [1] was ≥ 1040 µM, the IC50 (J774) was 1300 µM and the “Selectivity Index” value [2] was “<=1.25”.
With C/C(=N\NC(=S)N1CCCCCC1)c1ccccn1 the MIC [1] was ≥ 181 µM, the IC50 (J774) was 4520 µM and the “Selectivity Index” value [2] was “<=25”.
With C/C(=N\NC(=S)Nc1ccccc1)c1ccccn1 the MIC [1] was 57.7 µM (≈ 15.6 µg/mL).
With O=C(N/N=C/c1ccccc1O)c1ccccc1O the MIC [1] was 122 µM (≈ 31.3 µg/mL), the IC50 (J774) was 1220 µM and the “Selectivity Index” value [2] was 10.
C/C(=N\NC(N)=S)c1ccccn1 gave an MIC [1] of 161 µM (≈ 31.3 µg/mL).
With CNC(=S)N/N=C(\C)c1ccccn1 the MIC [1] was 37.5 µM (≈ 7.8 µg/mL).
For CCNC(=S)N/N=C(\C)c1ccccn1, the MIC [1] was 14.1 µM (≈ 3.13 µg/mL), the IC50 (J774) was 2810 µM and the “Selectivity Index” value [2] was 200.
